Source: article PMC3338355 (Biochemistry, 2011)
Non-standard residues stand in square brackets, D forms with d. No end group written: not given here. pS = N[C@@H](COP(=O)(O)O)C(=O)O

Tests used:
Dullard 46–244 [1] = molecular target: T1, Dullard 46–244 (Homo sapiens, UniProt O95476); experiment: MESG-coupled phosphatase assay; assay type: biochemical; details: MESG-coupled phosphatase assay (EnzChek E-6646), 25°C
T1 sequence (O95476 46-244): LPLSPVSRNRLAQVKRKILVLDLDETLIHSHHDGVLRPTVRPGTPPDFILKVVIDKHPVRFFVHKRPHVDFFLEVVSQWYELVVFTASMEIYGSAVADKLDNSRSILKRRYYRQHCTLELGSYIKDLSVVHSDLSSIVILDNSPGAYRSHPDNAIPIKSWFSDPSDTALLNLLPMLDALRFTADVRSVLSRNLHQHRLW
Procedure, shortened: (§1)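 Dullard residues 46–244 expressed in E. coli and purified to >95% by SDS/PAGE. Substrates were Pro/Thr/Ser-containing phosphoserine nonapeptides representing lipin1 phosphorylation sites. Dephosphorylation was followed as phosphate release under steady-state conditions to derive kcat/Km. The MESG-coupled assay and the molybdate green assay were used as independent read-outs.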

Dullard 46–244 [2] = molecular target: T1, Dullard 46–244; experiment: Biomol Green phosphate reagent; assay type: biochemical; details: values in parentheses, 25 °C
Procedure, shortened: as §1

dullard = details: dullard-catalyzed hydrolysis of generic substrate; cited from earlier work

SGSRP[pS]TP [S248]
kcat/Km (Dullard 46–244 [1]): 750 M⁻¹ s⁻¹ | Km (Dullard 46–244 [2]): 700 µM | kcat (Dullard 46–244 [2]): 0.01 ± 0.002 s⁻¹ | kcat/Km (Dullard 46–244 [2]): 14 M⁻¹ s⁻¹

DNMNT[pS]EDE [S176]
kcat (Dullard 46–244 [2]): > 0.5 s⁻¹

O=[N+]([O-])c1ccc(OP(=O)(O)O)cc1 [pNPP, p-nitrophenyl phosphate]
Km (dullard): 18000 µM | kcat (dullard): 1 s⁻¹ | kcat/Km (dullard): 56 M⁻¹ s⁻¹

PIL[pS]EGASR [S110]
kcat/Km (Dullard 46–244 [1]): 650 M⁻¹ s⁻¹ | Km (Dullard 46–244 [2]): 700 µM | kcat (Dullard 46–244 [2]): 0.28 ± 0.02 s⁻¹ | kcat/Km (Dullard 46–244 [2]): 400 M⁻¹ s⁻¹
